According to ChEMBL document CHEMBL1141259, “Cytotoxic ent-kauranoids from the medicinal plant Isodon xerophilus” (J Nat Prod, 2007):
pIC50: −log10 of the molar value.

How the values were obtained:
Format in all cases: functional, cell-based
[1] = system: MKN-45; assay: Cytotoxicity against human MKN45 cells after 48 hrs; details: MKN-45, 48 h
Summary of the method: (§1)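 Human lines obtained from Shanghai Cell Bank and kept in RPMI1640 with hormone-free 15% heat-inactivated FBS, 2 mM glutamine, 100 U/mL penicillin G and 100 µg/mL streptomycin. Seeded in 96-well plates at 5 × 10^4 cells/mL (K562) or 4 × 10^4 cells/mL (MKN45, HepG2). Exposed to compounds for 48 h, then viability was read by CCK-8 at 450 and 650 nm. IC50 is from triplicate experiments.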

[2] = system: K562; assay: Cytotoxicity against human K562 cells after 48 hrs; details: K562, 48 h; summary of the method: as §1
[3] = system: HepG2; assay: Cytotoxicity against human HepG2 cells after 48 hrs; details: HepG2, 48 h; summary of the method: as §1

`C=C1C(=O)[C@]23[C@H](O)[C@H]1CC[C@H]2[C@]12[C@H](O)CCC(C)(C)[C@H]1[C@H](O)[C@]3(O)O[C@@H]2O` [HEBEIRUBESCENSINS G] was tested, and the pIC50 [1] was less than 5.00, the pIC50 [2] was 5.28 and the pIC50 [3] was less than 5.00.

`C=C1C(=O)[C@]23[C@H](O)[C@H]1CC[C@H]2[C@@]12C(O)O[C@@]3(O)[C@@H](O)[C@@H]1C(C)(C)CC[C@H]2O` (stereo not given in full) [HEBEIRUBESCENSINS H] gave a pIC50 [1] of less than 5.00, a pIC50 [2] of 5.28 and a pIC50 [3] of less than 5.00.

`C=C1C(=O)[C@]23[C@H](O)[C@H]1CC[C@H]2[C@]12CCC[C@@](C)(COC(C)=O)[C@H]1[C@H](O)[C@]3(O)OC2` [LONGIKAURIN B] was tested, and the pIC50 [1] was 6.31, the pIC50 [2] was 5.80 and the pIC50 [3] was 5.92.

Work on `C=C1C(=O)[C@]23C[C@H]1C[C@@H](O)[C@H]2[C@]12CCC[C@@](C)(COC(C)=O)[C@H]1[C@H](O)[C@]3(O)OC2` [LONGIKAURIN D] yielded a pIC50 [1] of 6.47, a pIC50 [2] of 6.25 and a pIC50 [3] of 6.25.

`C=C1C(=O)[C@@]23[C@@H]4O[C@H]5O[C@@]2(O)[C@@H](O)[C@@H]2C(C)(C)CCC[C@]52[C@@H]3[C@@H](O)C[C@@H]14` [MACROCALIN B] gave a pIC50 [1] of less than 5.00, a pIC50 [2] of less than 5.00 and a pIC50 [3] of less than 5.00.

`C=C1C(=O)[C@]23C[C@H]1CC[C@H]2[C@@]12CO[C@@]3(O)[C@@H](O)[C@@H]1[C@](C)(COC(C)=O)[C@@H](O)C[C@H]2O` [MAOECRYSTAL I] showed a pIC50 [1] of 5.89, a pIC50 [2] of less than 5.00 and a pIC50 [3] of less than 5.00.

With `C=C1C(=O)[C@]23[C@H](O)[C@H]1C[C@H](O)[C@H]2[C@]12CCCC(C)(C)[C@H]1C(=O)[C@]3(O)[C@H]2O` [PHYLLOSTACHYSIN A] the pIC50 [1] was 5.52 and the pIC50 [2] was 5.18.

`C=C1C(=O)[C@@]23[C@@H]4OC5O[C@@]2(O)[C@@H](O)[C@@H]2C(C)(C)CC[C@@H](O)[C@]52[C@@H]3CC[C@@H]14` [PONICIDIN] gave a pIC50 [1] of less than 5.00, a pIC50 [2] of 5.89 and a pIC50 [3] of 6.02.

Work on `C=C1[C@@H](OC(C)=O)[C@]23[C@H](O)[C@H]1CC[C@H]2[C@]12CCCC(C)(C)[C@H]1[C@H](OC(C)=O)[C@]3(O)OC2` [RABDOTERNIN C] yielded a pIC50 [1] of less than 5.00, a pIC50 [2] of less than 5.00 and a pIC50 [3] of less than 5.00.

`C=C1[C@@H](O)[C@]23[C@H](O)[C@H]1C[C@H](O)[C@H]2[C@]12CCCC(C)(C)[C@H]1[C@H](OC(C)=O)[C@]3(O)OC2` [RABDOTERNIN D] gave a pIC50 [1] of less than 5.00, a pIC50 [2] of less than 5.00 and a pIC50 [3] of less than 5.00.

Compound `C=C1C(=O)[C@]23[C@H](O)[C@H]1CC[C@H]2[C@@]12C(OC)O[C@@]3(O)[C@@H](O)[C@@H]1C(C)(C)CC[C@H]2O` (stereo not given in full) [RABDOTERNIN E] has a pIC50 [1] of less than 5.00, a pIC50 [2] of 5.62 and a pIC50 [3] of less than 5.00.

`C=C1C(=O)[C@]23[C@H](O)[C@H]1C[C@H](O)[C@H]2[C@]12CCCC(C)(C)[C@H]1[C@H](O)[C@]3(O)OC2` [ROSTHORIN A] gave a pIC50 [1] of 5.27, a pIC50 [2] of 6.48 and a pIC50 [3] of 5.19.

`C=C1C(=O)[C@]23C[C@H]1C[C@@H](O)[C@@H]2[C@@]1(CCC[C@@](C)(COC(C)=O)[C@H]1C=O)COC3=O` [TRICHORABDAL B] showed a pIC50 [1] of less than 5.00, a pIC50 [2] of less than 5.00 and a pIC50 [3] of less than 5.00.

For `C=C1C(=O)[C@@]23[C@@H]4O[C@H]5O[C@@]2(O)[C@@H](O)[C@@H]2C(C)(C)CCC[C@]52[C@@H]3[C@@H](OC(C)=O)C[C@@H]14` [XEROPHILUSIN A], the pIC50 [1] was less than 5.00, the pIC50 [2] was 5.80 and the pIC50 [3] was less than 5.00.

With `C=C1C(=O)[C@@]23[C@@H]4O[C@H]5O[C@@]2(O)[C@@H](O)[C@@H]2C(C)(C)CCC[C@]52[C@@H]3CC[C@@H]14` [XEROPHILUSIN B] the pIC50 [1] was 6.40, the pIC50 [2] was 5.39 and the pIC50 [3] was 5.41.

With `C=C1C(=O)[C@]23[C@H](O)[C@H]1CC[C@H]2[C@@]12CCC[C@@]4(C)CO[C@H]1O[C@@]3(O)[C@@H](O)[C@H]42` [XEROPHILUSIN D] the pIC50 [1] was 5.41, the pIC50 [2] was 5.05 and the pIC50 [3] was 5.38.

`C=C1C(=O)[C@]23[C@H](O)[C@H]1C[C@H](OC(C)=O)[C@H]2[C@]12CCCC(C)(C)[C@H]1C(=O)[C@]3(O)[C@H]2O` [XEROPHILUSIN F] was tested, and the pIC50 [1] was less than 5.00, the pIC50 [2] was 5.37 and the pIC50 [3] was 5.31.

`C=C1C(=O)[C@]23C[C@H]1CC[C@H]2[C@@]12CO[C@@]3(O)[C@@H](O)[C@@H]1[C@](C)(COC(C)=O)CC[C@H]2O` [XEROPHILUSIN H] was tested, and the pIC50 [1] was less than 5.00, the pIC50 [2] was less than 5.00 and the pIC50 [3] was less than 5.00.

`C=C1C(=O)[C@@]23C(=O)[C@@H](O)[C@@H]4C(C)(C)CCC[C@@]4(C=O)[C@@H]2[C@@H](O)C[C@@H]1[C@H]3O` [XEROPHILUSIN II] was tested, and the pIC50 [1] was less than 5.00, the pIC50 [2] was 6.00 and the pIC50 [3] was 5.35.

For `C=C1C(=O)[C@]23[C@H](O)[C@H]1CC[C@H]2[C@]12CCC[C@@](C)(CO)[C@H]1[C@H](O)[C@]3(O)OC2` [XEROPHILUSIN IV], the pIC50 [1] was less than 5.00, the pIC50 [2] was less than 5.00 and the pIC50 [3] was less than 5.00.

`C=C1C(=O)[C@]23C[C@H]1CC[C@H]2[C@@]12CO[C@@]3(O)[C@@H](O)[C@@H]1C(C)(C)CC[C@H]2O` [XEROPHILUSIN I] was tested, and the pIC50 [1] was 5.21, the pIC50 [2] was 5.12 and the pIC50 [3] was 5.40.

With `C=C1C(=O)[C@]23[C@H](O)[C@H]1C[C@H](OC(C)=O)[C@H]2[C@]12CCCC(C)(C)[C@H]1[C@H](O)[C@]3(O)OC2` [XEROPHILUSIN K] the pIC50 [1] was 5.25, the pIC50 [2] was 5.85 and the pIC50 [3] was 5.66.

`C=C1C(=O)[C@]23[C@H](O)[C@H]1CC[C@H]2[C@]12CCCC(C)(C)[C@H]1[C@H](O)[C@]3(O)OC2=O` [XEROPHILUSIN N] gave a pIC50 [1] of 5.32, a pIC50 [2] of 5.92 and a pIC50 [3] of less than 5.00.

With `C=C1C(=O)[C@]23[C@H](O)[C@H]1C[C@H](O)[C@H]2[C@@]12CO[C@@]3(O)[C@@H](O)[C@@H]1[C@](C)(COC(C)=O)CC[C@H]2O` [XEROPHILUSIN VI] the pIC50 [1] was less than 5.00, the pIC50 [2] was less than 5.00 and the pIC50 [3] was less than 5.00.

Compound `C=C1[C@@H](O)[C@]23[C@H](O)[C@H]1CC[C@H]2[C@@]12CO[C@@]3(O)[C@@H](O)[C@@H]1[C@](C)(CO)CC[C@H]2O` [XEROPHILUSIN V] has a pIC50 [1] of less than 5.00, a pIC50 [2] of less than 5.00 and a pIC50 [3] of less than 5.00.

Work on `COC[C@@H]1C(=O)[C@]23[C@H](O)[C@H]1C[C@H](OC(C)=O)[C@H]2[C@]12CCCC(C)(C)[C@H]1[C@H](O)[C@]3(O)OC2` [XEROPHILUSIN X1] yielded a pIC50 [1] of 5.41, a pIC50 [2] of 5.82 and a pIC50 [3] of 5.72.

Compound `C=C1C(=O)[C@]23[C@H](O)[C@H]1C[C@H](OC(C)=O)[C@H]2[C@]12CCCC(C)(C)[C@H]1[C@H](O)[C@]3(O)O[C@@H]2OC` [XEROPHILUSIN XII] has a pIC50 [1] of 5.68, a pIC50 [2] of 5.44 and a pIC50 [3] of 5.31.

`C=C1C(=O)[C@]23[C@H](O)[C@H]1C[C@H](O)[C@H]2[C@]12CCCC(C)(C)[C@H]1[C@H](O)[C@]3(O)O[C@@H]2OC` [XEROPHILUSIN XI] showed a pIC50 [1] of less than 5.00, a pIC50 [2] of less than 5.00 and a pIC50 [3] of less than 5.00.

For `C=C1[C@@H]2C[C@H](OC(C)=O)[C@H]3[C@]45CCCC(C)(C)[C@H]4[C@H](OC(C)=O)[C@](O)(OC5)[C@]3([C@@H]2O)[C@H]1O` [XEROPHILUSIN X], the pIC50 [1] was less than 5.00, the pIC50 [2] was less than 5.00 and the pIC50 [3] was less than 5.00.

Work on `C=C1C(=O)[C@]23[C@H](O)[C@H]1C[C@H](O)[C@H]2[C@]1(C=O)CCCC(C)(C)[C@H]1C(=O)[C@@H]3O` [XEROPHILUSINE I] yielded a pIC50 [1] of 5.55, a pIC50 [2] of 7.40 and a pIC50 [3] of 6.72.

Compound `CC(=O)O[C@H]1C[C@H]2C3=C(O[C@]4(CC3)C(=O)[C@@]35[C@@H]6O[C@H]7O[C@@]3(O)[C@@H](O)[C@@H]3C(C)(C)CCC[C@@]73[C@@H]5[C@@H](OC(C)=O)C[C@H]64)[C@@]34[C@@H]2O[C@H]2O[C@@]3(O)[C@@H](O)[C@@H]3C(C)(C)CCC[C@]23[C@H]14` [enanderinanin J] has a pIC50 [1] of less than 5.00, a pIC50 [2] of less than 5.00 and a pIC50 [3] of less than 5.00.

`C=C1C(=O)[C@]23[C@H](O)[C@H]1CC[C@H]2[C@@]12CO[C@@]3(O)[C@@H](O)[C@@H]1[C@](C)(COC(C)=O)CC[C@H]2O` [xerophilusin G] was tested, and the pIC50 [1] was less than 5.00, the pIC50 [2] was less than 5.00 and the pIC50 [3] was less than 5.00.
